HSP90 refold inh – HSP90 inhibitors, primary screen, cell lysate, luminescence. Heat shock protein HSP 90 (rabbit reticulocyte lysate; luciferase refolding). Rabbit reticulocyte lysate, luciferase refolding luminescence, 3 h. inhibition, % at 5.6 µM. actives 0.91% (n = 290,000). AID 1789, 2009;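 active = inhibition above the screen-wide mean plus 3 SD, computed separately per campaign, cut at about 16% in these data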;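 also: inhibitors lower the luminescence because luciferase stays unfolded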
HSF-1 act – HSF-1 activators, primary screen, NIH3T3-HGL cells, MG132 stress, luminescence, single point; NIH3T3-HGL HSF-1 luciferase reporter, 8 h; 100% = twice DMSO control signal; activation, % at 9 µM; actives 1.7% (n = 300,000); AID 504408, 2011;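 active = mean replicate activation of at least 50% with a set share of replicates each reaching 50%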
Hep lipid drop – inhibitors of hepatocyte lipid droplet formation, primary screen, imaging, high-throughput imaging, BODIPY stain | AML12 mouse hepatocytes, oleate lipid droplets | inhibition, % at 6.5 µM | actives 0.4% (n = 240,000) | AID 1656, 2009;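 active = lipid droplet intensity inhibited by at least 50%, with more than 500 cells counted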
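Test system: AML12 mouse liver cells; schedule: overnight exposure; technique: high-content imaging of BODIPY-stained droplets and DAPI nuclei; read-out: % inhibition of corrected integrated BODIPY droplet signal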
NS3 helicase inh – inhibitors of HCV NS3 helicase, primary screen, biochemical, Cy5 molecular beacon fluorescence. Hepatitis C virus NS3 helicase. NS3 helicase DNA unwinding. actives 0.56% (n = 290,000). inhibition, % at 10.9 µM. AID 1800, 2009;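 active = inhibition above the mean of all tested compounds plus 3 SD, set per campaign, cut at about 35% in these data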
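Control set: DMSO versus 110 µM thioflavine S; Material: NS3 helicase fragment of HCV; Measured by: Cy5 fluorescence at 0 and 60 min, beacon hairpin quenching; Read-out basis: percent inhibition from t60/t0 fluorescence ratio; Times: reaction time 60 min, 25 °C; Repeats: single replicate; Compound dosing: single dose, 10.9 µM nominal final, DMSO 0.8% final.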
HSF1 inhib – HSF1 inhibitors in luciferase reporter cells, primary screen, cell-based, NIH3T3, luminescence. AID 2098, 2009. activity change, negative = inhibition, % at 7.5 µM (by protocol). NIH3T3-HGL HSE-luciferase, MG132-induced, luminescence 8 h; stronger effect = lower value. actives 0.77% (n = 300,000);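 active = more than half of replicate wells show activity change below -50%, luminescence cut by over half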;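 also: luciferase reports HSF-1 transcriptional activity via heat shock element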
NS3 hel confirm – HCV NS3 helicase inhibitors, retest, confirmation, biochemical, Cy5 molecular beacon fluorescence, triplicate; shares compounds with NS3 helicase inh; NS3 helicase DNA unwinding; inhibition, % at 10.9 µM; actives 31% (n = 1,600); AID 1943, 2009;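 active = inhibition above the mean of all tested compounds plus 3 SD, cutoff set per campaign, cut at about 36% in these data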
DNA FID counter – compounds displacing fluorescent DNA intercalator, artefact control for HCV NS3 helicase inhibitor project, biochemical, FID fluorescence, triplicate | shares compounds with NS3 helicase inh | inhibition, % at 7.9 µM | DNA fluorescent intercalator displacement | AID 1945, 2009 | actives 4% (n = 1,600); in the data active = inhibition above about 37%;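 also: higher means more displacement of ethidium bromide from the DNA hairpin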
FID counter DR – compounds displacing fluorescent intercalator from DNA, dose response, counter-screen for HCV NS3 helicase inhibitor project, biochemical, fluorescence | shares compounds with NS3 helicase inh | AID 2172, 2009 | 120 tested, under 10 active | fluorescent intercalator displacement from DNA | IC50, µM; call rule not given here
Numbers stand for hits. Most compounds without a hit are left out; they make up all but 3.8% or so of the library.

Screening CC1CCC2C(C1)OS(=O)(=O)NC2(C)C (centres undefined) returned HSP90 refold inh inactive, HSF-1 act inactive, Hep lipid drop inactive, NS3 helicase inh 41, HSF1 inhib inactive, NS3 hel confirm inactive and DNA FID counter inactive.
`Cc1ccc2c(c1)NC(C(C)(C)C)CO2` (centres undefined) gave HSP90 refold inh inactive, HSF-1 act inactive, NS3 helicase inh 85, HSF1 inhib inactive, NS3 hel confirm inactive and DNA FID counter inactive.
`Cc1ccc(OCC(O)Cn2c(N3CCCCC3)nc3c2c(=O)[nH]c(=O)n3C)cc1C` (centres undefined) gave HSP90 refold inh inactive, HSF-1 act inactive, Hep lipid drop inactive, NS3 helicase inh inactive and HSF1 inhib inactive.
Screening O=C(C=C1SCCS1)/C=C/c1ccco1 returned HSP90 refold inh inactive, HSF-1 act inactive, NS3 helicase inh 38.2, HSF1 inhib inactive, NS3 hel confirm inactive and DNA FID counter inactive.
`C(=N\Nc1nc2ccccc2s1)/c1cccs1` gave HSP90 refold inh inactive, HSF-1 act inconclusive, NS3 helicase inh inactive and HSF1 inhib inactive.
`Fc1ccc(-n2nnc(-c3cccnc3Cl)n2)cc1` gave HSP90 refold inh inactive, HSF-1 act inactive, Hep lipid drop inactive, NS3 helicase inh inactive and HSF1 inhib inactive.
O=[N+]([O-])c1cc([N+](=O)[O-])c2oc(-c3ccccc3)c(Br)c2c1O was read as HSP90 refold inh inactive, HSF-1 act inactive, Hep lipid drop inactive, NS3 helicase inh 45, HSF1 inhib inactive, NS3 hel confirm 74 and DNA FID counter 68.
Screening Cc1ccc(NC(=O)CC2SC(=O)NC2=O)cc1 (centres undefined) returned HSP90 refold inh inactive, HSF-1 act inactive, Hep lipid drop inactive, NS3 helicase inh 47, HSF1 inhib inactive, NS3 hel confirm inactive and DNA FID counter inactive.
C=CC[n+]1c(/C=C/c2ccc(OC(C)=O)c(OC)c2)ccc2ccccc21 was read as HSP90 refold inh inactive, HSF-1 act inactive, NS3 helicase inh inactive and HSF1 inhib inactive.
Screening O=S1(=O)CCOCCN1Cc1ccc(Cl)cc1Cl returned HSP90 refold inh inactive, HSF-1 act inactive, NS3 helicase inh 37, HSF1 inhib inactive, NS3 hel confirm inactive and DNA FID counter inactive.
For O=C1c2ccccc2-c2onc3ccc(NCc4ccco4)c1c23 the results were HSP90 refold inh inactive, HSF-1 act inactive, NS3 helicase inh 41, HSF1 inhib inactive, NS3 hel confirm inactive and DNA FID counter inactive.
Screening O=C(O)c1ccc(NC(=S)NC(=O)c2cccc(COc3ccccc3)c2)cc1 returned HSP90 refold inh inactive, HSF-1 act inactive, Hep lipid drop inactive, NS3 helicase inh 36.3, HSF1 inhib inactive, NS3 hel confirm 69.8 and DNA FID counter inactive.
`COC(=O)C1C/C(=N/NS(=O)(=O)c2ccc(C)cc2)CS1` (centres undefined) gave HSP90 refold inh inactive, HSF-1 act inactive, Hep lipid drop inactive, NS3 helicase inh inactive and HSF1 inhib inactive.
CC1=CC(=O)c2c(O)ccc(O)c2C1=O was read as HSP90 refold inh inactive, Hep lipid drop inactive and NS3 helicase inh inactive.
O=C(NC12CC3CC(CC(C3)C1)C2)c1ccco1 was read as HSP90 refold inh inactive, HSF-1 act inactive, Hep lipid drop inactive, NS3 helicase inh inactive and HSF1 inhib inactive.
